kcat/Km, Km and kcat data for three proteins are collected here from ChEMBL document CHEMBL1250451, “Mechanistic insights into a Ca2+-dependent family of alpha-mannosidases in a human gut symbiont” (Nat Chem Biol, 2010).

Holding throughout (format): protein assay
Substrate in data set [1]: OC[C@H]1O[C@H](O[C@H]2[C@H](O)[C@H](O)[C@@H](O)O[C@@H]2CO)[C@@H](O)[C@@H](O)[C@@H]1O
The data set can be described thus: (§1) Ratio of Kcat to Km for Bacteroides thetaiotaomicron GH92 alpha-mannosidase GH92 alpha-mannosidase 3530 assessed as mannose release after 16 hrs by HPLC.

Substrate in data set [2]: O=[N+]([O-])c1ccc(O[C@H]2O[C@H](CO)[C@@H](O)[C@H](O)[C@@H]2O)cc1
The data set is described as §1.

Substrate in data set [3]: OC[C@H]1O[C@H](O[C@H]2[C@H](O)[C@H](O)[C@@H](O)O[C@@H]2CO)[C@@H](O)[C@@H](O)[C@@H]1O
The data set can be described thus: (§2) Activity of Bacteroides thetaiotaomicron GH92 alpha-mannosidase GH92 alpha-mannosidase 3530 assessed as mannose release after 16 hrs by HPLC.

Substrate in data set [4]: O=[N+]([O-])c1ccc(O[C@H]2O[C@H](CO)[C@@H](O)[C@H](O)[C@@H]2O)cc1
Described as §2.

Substrate in data set [5]: OC[C@H]1O[C@H](O[C@H]2[C@H](O)[C@H](O)[C@@H](O)O[C@@H]2CO)[C@@H](O)[C@@H](O)[C@@H]1O
The data set is described as follows: (§3) Activity of Bacteroides thetaiotaomicron GH92 alpha-mannosidase GH92 alpha-mannosidase 4073 assessed as mannose release after 16 hrs by HPLC. In short, it runs like this: (§4)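 Yeast mannan or ovalbumin (mostly high-mannose N-glycans) at 1 mg ml−1 was incubated with recombinant IMAC-purified enzyme from E. coli. The methods give enzyme at 2 μM and the table footnote gives 1 μM. Buffer was 100 mM sodium HEPES pH 7.0 with 1 mg ml−1 BSA and 2 mM CaCl2. Aliquots were taken at 1 and 16 h and boiled 10 min. Mannose was measured by HPLC and scored by signal: >500 nC +++, 200–500 ++, <200 +.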

Substrate in data set [6]: O=[N+]([O-])c1ccc(O[C@H]2O[C@H](CO)[C@@H](O)[C@H](O)[C@@H]2O)cc1
Described as §3. In short, it runs like this:
as §4

Substrate in data set [7]: O=[N+]([O-])c1ccc(O[C@H]2O[C@H](CO)[C@@H](O)[C@H](O)[C@@H]2O)cc1
The data set can be described thus: Ratio of Kcat to Km for Bacteroides thetaiotaomicron GH92 alpha-mannosidase GH92 alpha-mannosidase 4073 assessed as mannose release after 16 hrs by HPLC.

Substrate in data set [8]: OC[C@H]1O[C@H](O[C@H]2[C@H](O)[C@H](O)[C@@H](O)O[C@@H]2CO)[C@@H](O)[C@@H](O)[C@@H]1O
The data set can be described thus: (§5) Ratio of Kcat to Km for Bacteroides thetaiotaomicron GH92 alpha-mannosidase GH92 alpha-mannosidase 3994 assessed as mannose release after 16 hrs by HPLC.

Substrate in data set [9]: O=[N+]([O-])c1ccc(O[C@H]2O[C@H](CO)[C@@H](O)[C@H](O)[C@@H]2O)cc1
Described as §5.

Substrate in data set [10]: O=[N+]([O-])c1ccc(O[C@H]2O[C@H](CO)[C@@H](O)[C@H](O)[C@@H]2O)cc1
The data set is described as follows: Activity of Bacteroides thetaiotaomicron GH92 alpha-mannosidase GH92 alpha-mannosidase 3994 assessed as mannose release after 16 hrs by HPLC.

B1: Alpha-1,2-mannosidase (BT_3530) (Bacteroides thetaiotaomicron), Q8A1X8 (protein)
chain: MTPSVAQNTKYVNLFIGTSGDNGQVAPGAAAPFGMVCVCPDNDPRSHAGYDYAVTKVSGISVNRLSGVGCSGGGGNLRIRPVAPSQELHIKKSREKATPGYYSTAFTNGIKTELTATNAMAVERYKFPRSLSAALWIDFASTFEDVATCHYKRISETCIEGYVQAKNVCGHGCYKLYFSLNTSQPFQLEEQKETTACLTFGKKVRSVEVRIGLSALSSELASWECARWEKMDFEDVKSRTADQWEKQLSAIDVKGGKKDDRVIFYTSLYRTYLSPADVSSPDGAYLGTDGKVYISEDFRYYSNWSLWDTFRTKFPLLVLTEPAKMRDMATSLIHLYATGKKDWSTGFESTPTVRTEHAVILLLDAYRKGITNLDFRKGYAGMKQEMERLPMRSPDQKMESAYDLWAMAKIAEIIGEKADSEQYRQRSVSLFEETWKKEFMNVTPAFEVMKNNGLYQGTRWQYRWAAPQYIDKMIEWVGQDSLRLQLTYFFDHHLYNQGNEPDIHVPYLFNRLGAPEKTQQIVRSLMTEPMIHKYGGNSEFKTPYLGKAFKNAPEGYSPEMDEDDGTMSAWYVFGAMGFYPLLVGDEYYDLTSPLFDRVLLRLTNGNVLTIQTEGRKKKDAPIKSIHFNGKKIADYRISHNELIKGGELIYNYK
The term kcat/Km denotes the turnover number divided by the Michaelis constant. Usually Km stands for the substrate concentration at which the rate is half of its maximum. By kcat is commonly meant the maximal rate divided by the concentration of active sites. With B1, the kcat/Km in data set [1] was 1.58 M⁻¹ s⁻¹; in data set [2] it was “Not Active”. For the same protein, the Km in data set [3] is 610 µM; in data set [4], “Not Active”. For the same protein, the kcat in data set [3] is 0.001 s⁻¹; in data set [4] it was “Not Active”.

B2: Alpha-1,2-mannosidase, putative (BT_4073) (Bacteroides thetaiotaomicron), Q8A0E8 (protein)
chain: MYKASANILIACSFLWLTACSSAGVVTEDLIPTDYVNPFIGASTSVGAAGVYHGLGKTFPGATTPYGMVQVSPNTITGGDNSSGYSDEHKTIEGFAFTQMSGVGWFGDLGNFLVMPTTGELQKIAGKEDGSIKGYRSSYDKATETAKAGYYSVELTDYKIKVESSATPHCGILQFTFPSNEQSRIQIDLARRVGGTSTSQYVKVLDDYTIQGWMKCTPDGGGWGNGEGNSDYTVYYYAQFSKPLSNYGFWSADIPDEWVRKRDEVVSIPYLTRISQAPVIKDKKELEGKHLGFFTEFPTKEGEQVEMKVGISFVDMEGAANNFKQEIASKNFAQVKQEASDLWNKELSRIRISGGTDDEKTVFYTSLYHTMIDPRIYTDVDGRYIGGDKKVHEQDGTFTKRTIFSGWDVFRSQFPLQAMINPRLVSDALNSLITMADQSRREYYERWELLNSYSGCMIGNPALSVLADAYMKGIRTYDVEKAYQYAVNTSAKFGNDSLGYTPEPLSISYTLEYAYADWCVAQLAKALGKEEDAKRFYEKGQAYRNMFDAEKGWFRPRNADGSWKAWPENALTEEWYGCIESNAYQQGWFVPHDVPGMVELMGGKEEVIANLTNLFDHTPSDMLWNDYYNHANEPVHFVPFLFNQLDVPWYTQKWTRYICKNAYANKVEGIVGNEDVGQMSAWYILAASGIHPSCPGNTRMEITSPVFDKVEFNLDSKYHQGKVFTIIAHNNNTNNLYIQKALLNGKEYNKCYLDFAEIAAGGTLELFMGDKPNTEWGVLSNI
Regarding B2, the Km in data set [5] was 270 µM. Further, in [6], the Km is 1800 µM and the kcat was 0.0045 s⁻¹. In [7], the kcat/Km came out at 2.33 M⁻¹ s⁻¹.

B3: Alpha-1,2-mannosidase (BT_3994) (Bacteroides thetaiotaomicron), Q8A0M7 (protein)
chain: MKTPIYLLLIVCIFASCNTKQTQAEIDYTSYVNPFIGTDFTGNTYPGAQAPFGMVQLSPDNGLPGWDRISGYFYPDSTIAGFSHTHLSGTGAGDLYDISFMPVTLPYKEAEAPLGIYSKFSHDEESAYAGYYQVRLKDYHINVELTATERCGIQRYTFPKAEAAIFLNLKKAMNWDFTNDSHIEVVDSVTIQGYRYSDGWARDQRIYFRTRFSKPFDKVELDTTAIIKDKQHIGTAVIARFDFHTEEGEQILVNTAISGVSMEGAAKNLQAEVPENDFDKYLAETKANWNRQLGKIEVEGDNQDDKVNFYTALYHSMIAPTIYSDVDGAYYGPDKKVHQSDGWVNYSTFSLWDTYRAAHPLFTYTEPERVNDMVKSFIAFFEQNGRLPVWNFYGSETDMMIGYHAVPVIVDAYLKGIGNFDAEKALAACVATANLDNYRGIGLYKQLGYIPYNVTDHYNAENWSLSKTLEYAFDDYCIAEMANKMGKKEIADEFYKRSQNYKNVYNPATSFMQPRDDKGNFIKDFKADEYTPHICESNGWQYFWSVQHDIDGLIDLTGGKNRFAEKLDSMFTYHPAADEELPIFSTGMIGQYAHGNEPSHHVIYLFNAVGQQNLTQKYVAKVMNELYKNEPAGLCGNEDCGQMSAWYVFSAMGFYPVNPVSGKYEIGTPLFPEMKLHLANGKTFTVLAPKVSKENIYIQSIKVDGQPYNKTYLTHEQIMSGTTVEFEMGNTPLVEVEFEEQTQ
For the protein B3, the results for the kcat/Km in data set [8] and in data set [9] were 0.0833 M⁻¹ s⁻¹ and 433 M⁻¹ s⁻¹, respectively. The Km in [10] came out at 3700 µM. Further, in data set [10], the kcat was determined as 1.57 s⁻¹.
